# Experimental data reported in ChEMBL document CHEMBL1155198, “Non-nucleoside inhibitors of HCV polymerase NS5B. Part 4: structure-based design, synthesis, and biological evaluation of benzo[d]isothiazole-1,1-dioxides” (Bioorg Med Chem Lett, 2009).
# Legend:
# Genome polyprotein = Genome polyprotein (Hepatitis C virus genotype 1b (isolate Con1) (HCV), UniProt Q9WMX2); test: Inhibition of […] con1 NS5B polymerase assessed as [3H]UTP incorporation into acid insoluble RNA product
# Hepatitis C virus [1] = test: Antiviral activity against HCV1b infected in human 2209-23 cells assessed as inhibition of virus RNA replication by Renilla luciferase reporter gene assay; format: functional, organism-based, Hepacivirus hominis; conditions: genotype 1b
# Hepatitis C virus [2] = test: Antiviral activity against HCV1b infected in human 2209-23 cells assessed as inhibition of virus RNA replication by Renilla luciferase reporter gene assay in presence of 40% human serum; format: functional, organism-based, Hepacivirus hominis; conditions: genotype 1b
# Method in brief: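 Serum-shift version of the HCV subgenomic replicon (GT-1b) cell assay, with 40% human serum added to assess the effect of protein binding.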
# Hepatitis C virus [3] = test: Antiviral activity against HCV1b infected in human 2209-23 cells assessed as inhibition of virus RNA replication by Renilla luciferase reporter gene assay in presence of 5% fetal bovine serum; format: functional, organism-based, Hepacivirus hominis; conditions: genotype 1b
# Method in brief: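 Cell-based HCV subgenomic replicon (genotype 1b) assay run in medium containing 5% fetal bovine serum.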
# Hepatitis C virus [4] = test: Selectivity ratio, EC50 for HCV1b in presence of 40% human serum to EC50 for HCV1b in presence of 5% fetal bovine serum; format: functional, Hepacivirus hominis, genotype 1b
# [5] = AUC in rat at 2 mg/kg, iv and 5 mg/kg, po; format: ADME, organism-based; conditions: plasma
# Method in brief: (§1)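 Single-dose PK in rats or cynomolgus monkeys; intravenous dose 2 mg/Kg, oral dose 5 mg/Kg; parameters reported as means.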
# [6] = Metabolic stability in rat liver microsomes; format: ADME, Microsome; conditions: read-out: Stability
# [7] = Clearance in rat at 2 mg/kg, iv and 5 mg/kg, po; format: ADME, organism-based; conditions: in vivo; method in brief: as §1
# Caco-2 = test: Efflux ratio of permeability from basolateral to apical over apical to basolateral side in human Caco-2 cells after 21 days; conditions: caco-2, 504 h
# [8] = Oral bioavailability in rat at 5 mg/kg; format: ADME, organism-based; conditions: in vivo; method in brief: as §1
# [9] = Half life in rat at 2 mg/kg, iv and 5 mg/kg, po; format: ADME, organism-based; conditions: in vivo; method in brief: as §1
# Hepatitis C virus [10] = test: Ratio of EC50 for HCV GT-1a replicon over EC50 for HCV GT-1b replicon
# [11] = Oral bioavailability in cynomolgus monkey at 5 mg/kg; format: ADME, organism-based, Macaca fascicularis; conditions: in vivo; method in brief: as §1
# [12] = Metabolic stability in cynomolgus monkey liver microsomes; format: ADME, Macaca fascicularis, Microsome; conditions: read-out: Stability
# [13] = Clearance in cynomolgus monkey at 2 mg/kg, iv and 5 mg/kg, po; format: ADME, organism-based, Macaca fascicularis; conditions: in vivo; method in brief: as §1
# [14] = AUC in cynomolgus monkey at 2 mg/kg, iv and 5 mg/kg, po; format: ADME, organism-based, Macaca fascicularis; conditions: plasma; method in brief: as §1
# [15] = Half life in cynomolgus monkey at 2 mg/kg, iv and 5 mg/kg, po; format: ADME, organism-based, Macaca fascicularis; conditions: in vivo; method in brief: as §1
# Genome polyprotein, sequence (Q9WMX2 2420-3010 limits assumed): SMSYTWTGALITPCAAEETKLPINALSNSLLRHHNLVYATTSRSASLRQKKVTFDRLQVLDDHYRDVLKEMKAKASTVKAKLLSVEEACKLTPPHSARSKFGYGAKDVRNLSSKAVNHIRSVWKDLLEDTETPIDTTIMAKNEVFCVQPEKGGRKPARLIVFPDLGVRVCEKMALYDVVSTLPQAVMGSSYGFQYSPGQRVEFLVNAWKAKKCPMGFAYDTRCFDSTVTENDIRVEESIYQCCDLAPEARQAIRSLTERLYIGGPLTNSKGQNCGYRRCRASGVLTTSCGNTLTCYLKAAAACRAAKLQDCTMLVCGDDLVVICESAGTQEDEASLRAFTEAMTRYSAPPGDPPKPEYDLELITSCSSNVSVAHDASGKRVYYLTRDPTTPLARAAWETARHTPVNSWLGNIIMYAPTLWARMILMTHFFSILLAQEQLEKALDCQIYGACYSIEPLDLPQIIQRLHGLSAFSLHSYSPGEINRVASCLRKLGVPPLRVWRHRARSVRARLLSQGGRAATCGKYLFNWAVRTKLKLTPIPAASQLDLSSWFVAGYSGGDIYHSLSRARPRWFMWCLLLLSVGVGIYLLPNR
SMILES,IC50 (Genome polyprotein) [nM],EC50 (Hepatitis C virus [2]) [nM],EC50 (Hepatitis C virus [3]) [nM],Ratio IC50 (Hepatitis C virus [4]),Ratio EC50 (Hepatitis C virus [10]),also measured
CC(C)(C)[C@H]1C(O)=C(C2=NS(=O)(=O)c3c(NS(C)(=O)=O)cccc32)C(=O)N1Cc1ccc(F)cc1,5,,,,,EC50 (Hepatitis C virus [1]): 4920 nM
CC(C)(C)[C@H]1C(O)=C(C2=NS(=O)(=O)c3c(CN4CCCCS4(=O)=O)cccc32)C(=O)N1Cc1ccc(F)cc1,12,4660,202,23.1,,
CN(Cc1cccc2c1S(=O)(=O)N=C2C1=C(O)[C@H](C(C)(C)C)N(Cc2ccc(F)c(Cl)c2)C1=O)S(C)(=O)=O,10,3040,108,28.1,,
Cc1cc(CN2C(=O)C(C3=NS(=O)(=O)c4c(CN(C)S(C)(=O)=O)cccc43)=C(O)[C@@H]2C(C)(C)C)ccc1F,5,1070,129,8.27,2,AUC [5]: 582 ng·h/mL; microsomal CLint [6]: 939 µL/min/mg; clearance [7]: 34.4 mL/min/kg; Ratio (Caco-2): 4.3; bioavailability [8]: 24%; half-life [9]: 3.37 h
CC(C)(C)[C@H]1C(O)=C(C2=NS(=O)(=O)c3c(CNS(C)(=O)=O)cccc32)C(=O)N1Cc1ccc(F)cc1,,3730,100,37.3,2,
CC(C)(C)[C@H]1C(O)=C(C2=NS(=O)(=O)c3cc(CNS(C)(=O)=O)ccc32)C(=O)N1Cc1ccc(F)cc1,43,,,,,EC50 (Hepatitis C virus [1]): 3840 nM
CC(C)(C)[C@H]1C(O)=C(C2=NS(=O)(=O)c3c(OCS(C)(=O)=O)cccc32)C(=O)N1Cc1ccc(F)cc1,9,4660,235,19.8,,
CC(C)(C)[C@H]1C(O)=C(C2=NS(=O)(=O)c3c(OCS(N)(=O)=O)cccc32)C(=O)N1Cc1ccc(F)cc1,6,2900,228,12.7,,

# Second part, led by results:
IC50 (Genome polyprotein) [nM],EC50 (Hepatitis C virus [2]) [nM],EC50 (Hepatitis C virus [3]) [nM],SMILES,Ratio IC50 (Hepatitis C virus [4]),Ratio EC50 (Hepatitis C virus [10]),also measured
1,1270,272,CN(Cc1cccc2c1S(=O)(=O)N=C2C1=C(O)[C@H](C(C)(C)C)N(Cc2ccc(F)cc2)C1=O)S(N)(=O)=O,5.9,,
4,2570,82,Cc1cc(CN2C(=O)C(C3=NS(=O)(=O)c4c(CNS(C)(=O)=O)cccc43)=C(O)[C@@H]2C(C)(C)C)ccc1F,31.3,2,bioavailability [11]: 11%; AUC [5]: 2750 ng·h/mL; microsomal CLint [12]: 23 µL/min/mg; microsomal CLint [6]: 431 µL/min/mg; clearance [13]: 10 mL/min/kg; clearance [7]: 8.4 mL/min/kg; AUC [14]: 1230 ng·h/mL; Ratio (Caco-2): 31; bioavailability [8]: 17%; half-life [9]: 4.18 h; half-life [15]: 1.75 h
3,1300,105,CC(C)(C)[C@H]1C(O)=C(C2=NS(=O)(=O)c3c(CNS(N)(=O)=O)cccc32)C(=O)N1Cc1ccc(F)cc1,12.4,,
4,4800,282,CC(C)(C)[C@H]1C(O)=C(C2=NS(=O)(=O)c3c(CCS(C)(=O)=O)cccc32)C(=O)N1Cc1ccc(F)cc1,17,,
3,1170,76,Cc1cc(CN2C(=O)C(C3=NS(=O)(=O)c4c(CNS(N)(=O)=O)cccc43)=C(O)[C@@H]2C(C)(C)C)ccc1F,15.3,2,AUC [5]: 102 ng·h/mL; microsomal CLint [6]: 239 µL/min/mg; clearance [7]: 48 mL/min/kg; Ratio (Caco-2): 6.7; bioavailability [8]: 8.2%; half-life [9]: 4.7 h
